ChEMBL document CHEMBL4049387, “Combination of l-Carnitine with Lipophilic Linkage-Donating Gemcitabine Derivatives as Intestinal Novel Organic Cation Transporter 2-Targeting Oral Prodrugs” (J Med Chem, 2017)

What was measured:
[1] = Terminal half-life in Wistar rat at 50 mg/kg, po administered as single dose by UPLC-MS/MS method; type: ADME, organism-based; details: in vivo, read-out: beta t1/2 (converted)
In short: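 Wistar rats, six per group, single oral dose equivalent to 50 mg/kg gemcitabine; separate group given gemcitabine iv at 7.5 mg/kg. Oral sampling at 5, 10, 15, 30 min and 1, 2, 4, 6, 8, 12, 24 h; iv at 15, 30 min and 2, 4, 8, 12, 24 h. Blood into THU-pretreated heparinized tubes, centrifuged 3000 × g 15 min, plasma at -80 °C. Prodrug and gemcitabine quantified by UPLC-MS/MS. F = AUCpo×Div/AUCiv/Dpo×100%.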

[2] = Stability of the compound in pH 6.8 phosphate buffer at 5 uM by HPLC method; type: physicochemical; details: pH 6.8, 5 µM
In short: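 Compound dissolved at 5 µM in phosphate buffer (pH 1.2, 6.8 or 7.4), held at 37 °C for 24 h. Aliquots taken at intervals and analysed by HPLC. t1/2 = 0.693/k from linear regression of pseudo-first-order kinetics.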

[3] = system: Mus musculus; experiment: Toxicity in Kunming mouse assessed as fibrosis in kidney at 102 mg/kg, po administered once daily for 14 days by hematoxylin/eosin staining based optical microscopic analysis; type: organism-based; details: in vivo, 336 h
In short: (§1)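 Kunming mice, four per group, dosed orally once daily for 14 days with 102 mg/kg or saline control; body weight recorded every other day. Heart, liver, spleen, lung and kidney fixed in 10% buffered formalin, paraffin-embedded, sectioned, stained with hematoxylin and eosin, and examined by optical microscopy.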

[4] = system: Mus musculus; experiment: Toxicity in Kunming mouse assessed as inflammatory infiltrates in lung at 102 mg/kg, po administered once daily for 14 days by hematoxylin/eosin staining based optical microscopic analysis; type: organism-based; details: in vivo, 336 h
In short: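 Kunming mice, four per group, dosed orally once daily for 14 days with test article or physiological saline control, body weight recorded every other day. After sacrifice, heart, liver, spleen, lung and kidney were fixed at once in 10% buffered formalin, paraffin-embedded, sectioned, H&E stained and examined by optical microscopy for hydropic degeneration, inflammatory infiltrates and fibrosis.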

[5] = system: Spleen; experiment: Drug uptake in mouse spleen at 102 mg/kg, po administered as single dose at 0.5 hrs post dose; type: ADME, organism-based; details: in vivo
In short: (§2)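 Mice, three per time point, single oral dose of 102 mg/kg (equivalent to 50 mg/kg gemcitabine). Heart, liver, spleen, lung, kidney and brain collected at 0.16, 0.5 and 2 h, rinsed in saline. 0.3 g tissue homogenized 1 min in 1 mL saline, spun 13,000 rpm 4 °C 5 min. Gemcitabine measured in supernatant.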

[6] = system: Caco-2; experiment: Ratio of IC50 for cytotoxicity against human Caco2 cells in presence of L-carnitine to IC50 for cytotoxicity against human Caco2 cells in absence of L-carnitine; type: functional
[7] = target: T1, Organic cation/carnitine transporter 2 (Homo sapiens, UniProt O76082); experiment: Ratio of drug transport assessed as OCTN2 transporter mediated drug uptake in human Caco2 cells at 1 to 800 uM in presence of Na+ to drug transport assessed as OCTN2 transporter mediated drug uptake in human Caco2 cells at 1 to 800 uM in presence of N-methyl-D-glucamine; type: ADME, cell-based; details: caco-2, 800 µM
T1 sequence (O76082 whole entry): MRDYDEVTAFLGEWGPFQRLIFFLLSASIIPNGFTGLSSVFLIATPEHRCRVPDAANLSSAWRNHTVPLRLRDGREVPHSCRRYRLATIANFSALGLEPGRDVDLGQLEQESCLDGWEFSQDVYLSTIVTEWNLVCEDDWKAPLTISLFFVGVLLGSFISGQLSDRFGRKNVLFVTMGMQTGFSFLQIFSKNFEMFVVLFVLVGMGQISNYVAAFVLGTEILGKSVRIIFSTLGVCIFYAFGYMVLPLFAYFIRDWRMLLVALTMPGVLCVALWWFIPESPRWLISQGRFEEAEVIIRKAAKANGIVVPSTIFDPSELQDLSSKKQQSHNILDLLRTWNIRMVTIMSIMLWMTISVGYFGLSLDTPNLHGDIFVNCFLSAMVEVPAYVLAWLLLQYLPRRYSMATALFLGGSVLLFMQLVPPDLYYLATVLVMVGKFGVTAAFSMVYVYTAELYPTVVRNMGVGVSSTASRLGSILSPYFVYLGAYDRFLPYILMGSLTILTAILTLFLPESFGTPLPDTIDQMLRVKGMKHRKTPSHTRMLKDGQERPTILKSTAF

[8] = target: T2, Organic cation/carnitine transporter 2 (Rattus norvegicus, UniProt O70594); experiment: Ratio of drug transport assessed as OCTN2 transporter mediated effective permeability in rat duodenum at 76 uM in absence of L-carnitine to drug transport assessed as OCTN2 transporter mediated effective permeability in rat duodenum at 76 uM in presence of L-carnitine; type: ADME
T2 sequence (O70594 whole entry): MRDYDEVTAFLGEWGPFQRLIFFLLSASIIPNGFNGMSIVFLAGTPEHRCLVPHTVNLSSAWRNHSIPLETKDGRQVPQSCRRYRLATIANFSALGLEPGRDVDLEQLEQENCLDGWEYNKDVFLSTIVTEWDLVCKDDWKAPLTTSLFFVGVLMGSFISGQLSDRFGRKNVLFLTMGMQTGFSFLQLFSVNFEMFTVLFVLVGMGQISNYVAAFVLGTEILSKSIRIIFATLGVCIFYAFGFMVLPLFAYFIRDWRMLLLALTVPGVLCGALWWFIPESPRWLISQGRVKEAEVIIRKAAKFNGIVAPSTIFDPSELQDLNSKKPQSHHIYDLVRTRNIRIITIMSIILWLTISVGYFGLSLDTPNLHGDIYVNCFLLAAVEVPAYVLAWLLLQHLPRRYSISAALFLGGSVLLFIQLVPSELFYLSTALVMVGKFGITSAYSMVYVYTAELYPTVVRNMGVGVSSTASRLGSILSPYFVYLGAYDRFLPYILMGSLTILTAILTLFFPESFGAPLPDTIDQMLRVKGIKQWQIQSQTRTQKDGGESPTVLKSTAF

[9] = system: Mus musculus; experiment: Toxicity in Kunming mouse assessed as fibrosis in lung at 102 mg/kg, po administered once daily for 14 days by hematoxylin/eosin staining based optical microscopic analysis; type: organism-based; details: in vivo, 336 h; in short: as §1
[10] = system: Mus musculus; experiment: Toxicity in Kunming mouse assessed as fibrosis in hepatocytes at 102 mg/kg, po administered once daily for 14 days by hematoxylin/eosin staining based optical microscopic analysis; type: organism-based; details: in vivo, 336 h; in short: as §1
[11] = system: Mus musculus; experiment: Toxicity in Kunming mouse assessed as […] degeneration in lung at 102 mg/kg, po administered once daily for 14 days by hematoxylin/eosin staining based optical microscopic analysis; type: organism-based; details: in vivo, 336 h; in short: as §1
[12] = system: Spleen; experiment: Drug uptake in mouse spleen at 102 mg/kg, po administered as single dose at 2 hrs post dose; type: ADME, organism-based; details: in vivo; in short: as §2
[13] = target: T1, Organic cation/carnitine transporter 2; experiment: Ratio of drug transport assessed as OCTN2 transporter mediated drug uptake in human Caco2 cells at 100 uM in absence of L-carnitine to drug transport assessed as OCTN2 transporter mediated drug uptake in human Caco2 cells at 100 uM in presence of L-carnitine; type: ADME, cell-based; details: caco-2, 100 µM

half-life [1]: 6.8 h
Stability [2]: Stable
Drug uptake [5]: Active
Ratio [7]: 2 to 10
Ratio [8]: 11
Drug uptake [12]: Not Active
Ratio [13]: 2.2 to 3.7
SMILES: C[N+](C)(C)CC(CC(=O)[O-])OC(=O)CCCCC(=O)Nc1ccn([C@@H]2O[C@H](CO)[C@@H](O)C2(F)F)c(=O)n1 (stereo partly drawn)
Activity [3]: Non-Toxic
Activity [4]: Non-Toxic
Ratio IC50 [6]: 8
Activity [9]: Non-Toxic
Activity [10]: Non-Toxic
Activity [11]: Non-Toxic
